# According to ChEMBL document CHEMBL4138171, “Design, synthesis and biological evaluation of novel aryldiketo acids with enhanced antibacterial activity against multidrug resistant bacterial strains” (Eur J Med Chem, 2018):
# Columns and labels:
# Staphylococcus aureus [1] = test: Potency index, ratio of norfloxacin MIC to test compound MIC for Norfloxacin-resistant Staphylococcus aureus 1199B over-expressing NorA; type: functional
# Staphylococcus aureus [2] = test: Antibacterial activity against erythromycin-resistant Staphylococcus aureus RN4220 after 16 hrs by microdilution method; type: functional; conditions: RN4220, 16 h
# Method in brief: (§1)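 Broth microdilution in cation-adjusted Mueller-Hinton broth (20 mg/l Ca2+, 10 mg/L Mg2+), inoculum 5×10^5 CFU/mL. Compounds in DMSO, solvent under 1% in well, tested over 0.12-128 µg/ml. […] Each determined at least twice; values converted to µmol/L.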
# Staphylococcus aureus [3] = test: Antibacterial activity against tetracycline/methicillin-resistant Staphylococcus aureus XU212 after 16 hrs by microdilution method; type: functional; conditions: XU212, 16 h; method in brief: as §1
# Escherichia coli = test: Antibacterial activity against Escherichia coli NCTC 12241 after 16 hrs by microdilution method; type: functional; conditions: NCTC 12241, 16 h
# Method in brief: (§2)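 Broth microdilution in cation-adjusted Mueller-Hinton broth (20 mg/l Ca2+, 10 mg/L Mg2+), inoculum 5×10^5 CFU/mL. Compounds from DMSO stocks, final DMSO <1%, tested over 0.12–128 µg/ml. Incubated 37 °C and read visually after 16 h. MIC is the lowest concentration with no visible growth, determined at least twice and converted to µmol/L.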
# Staphylococcus aureus [4] = test: Antibacterial activity against Norfloxacin-resistant Staphylococcus aureus 1199B over-expressing NorA after 16 hrs by microdilution method; type: functional; method in brief: as §1
# Staphylococcus aureus [5] = test: Antibacterial activity against Staphylococcus aureus EMRSA-15 after 16 hrs by microdilution method; type: functional; conditions: EMRSA-15, 16 h; method in brief: as §2
# Staphylococcus aureus [6] = test: Antibacterial activity against methicillin-resistant Staphylococcus aureus NCTC 13373 after 16 hrs by microdilution method; type: functional; conditions: NCTC 13373, 16 h; method in brief: as §1
# Staphylococcus aureus [7] = test: Antibacterial activity against methicillin-sensitive Staphylococcus aureus NCTC 12981 after 16 hrs by microdilution method; type: functional; conditions: NCTC 12981, 16 h; method in brief: as §2
# Bacillus subtilis = test: Antibacterial activity against Bacillus subtilis NCTC 10400 after 16 hrs by microdilution method; type: functional; conditions: NCTC 10400, 16 h; method in brief: as §2
# Enterococcus faecalis = test: Antibacterial activity against Enterococcus faecalis NCTC 12697 after 16 hrs by microdilution method; type: functional; conditions: NCTC 12697, 16 h; method in brief: as §2
# [8] = Cytotoxicity against human MRC5 cells; type: cell-based
# Albumin [9] = target: T1, Albumin (Homo sapiens, UniProt P02768); test: Binding affinity to human serum albumin at 310K by Stern-Volmer plot method; type: ADME; conditions: isolated protein
# Method in brief: (§3)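 Fatty acid-free HSA held at 5 × 10^-7 M in 30 mM PBS pH 7.38, titrated with compound DMSO stock at 0.5–8 molar equivalents (final DMSO ≤2%). Equilibrated 20 min after each addition. Fluorescence excitation 280 nm, emission 300–450 nm, PBS background subtracted. Quenching recorded at 293, 303 and 310 K and analysed by Stern-Volmer, molar ratio and van't Hoff treatment.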
# Albumin [10] = target: T1, Albumin; test: Binding affinity to human serum albumin assessed as Gibbs free energy change at 310K by Van't Hoff plot method; type: ADME; conditions: isolated protein; method in brief: as §3
# Albumin [11] = target: T1, Albumin; test: Binding affinity to human serum albumin at 303K by Stern-Volmer plot method; type: ADME; conditions: isolated protein; method in brief: as §3
# Albumin [12] = target: T1, Albumin; test: Binding affinity to human serum albumin assessed as Gibbs free energy change at 303K by Van't Hoff plot method; type: ADME; conditions: isolated protein; method in brief: as §3
# [13] = Octanol/phosphate buffer distribution co-efficient, log D of the compound at 7.4 by shake-flask method; type: physicochemical; conditions: pH 7.4
# Method in brief: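 Shake-flask partition between octanol and 10 mM phosphate buffer pH 7.4. Compound stock 5.0 × 10^-3 M in buffer-saturated octanol. Aqueous concentration measured spectrophotometrically against a calibration curve; octanol concentration taken by difference. Three octanol/buffer volume ratios; mean ± 95% CI.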
# Albumin [14] = target: T1, Albumin; test: Binding affinity to human serum albumin at 310K by fluorescence spectroscopic method; type: ADME; conditions: isolated protein; method in brief: as §3
# Albumin [15] = target: T1, Albumin; test: Binding affinity to human serum albumin assessed as change in entropy at 293K by Van't Hoff plot method; type: ADME; conditions: isolated protein; method in brief: as §3
# Albumin [16] = target: T1, Albumin; test: Binding affinity to human serum albumin assessed as change in enthalpy at 293K by Van't Hoff plot method; type: ADME; conditions: isolated protein; method in brief: as §3
# Albumin [17] = target: T1, Albumin; test: Binding affinity to human serum albumin at 310K by Van't Hoff plot method; type: ADME; conditions: isolated protein; method in brief: as §3
# Albumin [18] = target: T1, Albumin; test: Binding affinity to human serum albumin assessed as Gibbs free energy change at 293K by Van't Hoff plot method; type: ADME; conditions: isolated protein; method in brief: as §3
# Albumin [19] = target: T1, Albumin; test: Binding affinity to human serum albumin at 303K by fluorescence spectroscopic method; type: ADME; conditions: isolated protein; method in brief: as §3
# [20] = Acidity constant, pKa of the compound at 5 x 10^-5 M by UV/Vis spectrophotometric titration method; type: physicochemical
# Method in brief: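 Spectrophotometric titration at 20 ± 0.5 °C of a 5 × 10^-5 M working solution (ethanol, then 10 mM phosphate buffer pH 10.44, I = 0.1 M NaCl). Acidified stepwise with H3PO4 to pH ~4, with pH monitored continuously. UV/Vis spectra 210–600 nm against blank. pKa2 taken from the slope of the linearized absorbance equation. Three sets; mean ± 95% CI.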
# Albumin [21] = target: T1, Albumin; test: Binding affinity to human serum albumin at 293K by Van't Hoff plot method; type: ADME; conditions: isolated protein; method in brief: as §3
# Albumin [22] = target: T1, Albumin; test: Binding affinity to human serum albumin at 303K by Van't Hoff plot method; type: ADME; conditions: isolated protein; method in brief: as §3
# Albumin [23] = target: T1, Albumin; test: Binding affinity to human serum albumin at 293K by Stern-Volmer plot method; type: ADME; conditions: isolated protein; method in brief: as §3
# Albumin [24] = target: T1, Albumin; test: Binding affinity to human serum albumin at 293K by fluorescence spectroscopic method; type: ADME; conditions: isolated protein; method in brief: as §3
# T1 sequence (P02768 whole entry): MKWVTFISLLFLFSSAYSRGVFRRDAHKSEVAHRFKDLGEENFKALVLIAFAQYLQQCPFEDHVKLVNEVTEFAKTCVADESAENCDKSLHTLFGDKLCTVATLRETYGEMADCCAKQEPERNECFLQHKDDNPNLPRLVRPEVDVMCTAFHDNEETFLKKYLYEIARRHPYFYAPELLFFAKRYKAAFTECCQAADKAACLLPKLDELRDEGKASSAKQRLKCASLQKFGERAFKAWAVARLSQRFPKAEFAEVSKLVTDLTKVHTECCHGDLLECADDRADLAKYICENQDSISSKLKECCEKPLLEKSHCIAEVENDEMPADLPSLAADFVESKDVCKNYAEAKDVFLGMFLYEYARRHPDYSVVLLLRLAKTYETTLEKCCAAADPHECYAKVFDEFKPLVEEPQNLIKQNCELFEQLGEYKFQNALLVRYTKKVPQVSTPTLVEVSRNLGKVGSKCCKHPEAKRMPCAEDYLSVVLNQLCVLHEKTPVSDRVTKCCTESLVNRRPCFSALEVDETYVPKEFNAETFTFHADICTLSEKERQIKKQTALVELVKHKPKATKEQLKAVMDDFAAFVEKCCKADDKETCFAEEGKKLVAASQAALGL
smiles,measurement,setting,value
CCc1cc(CC)c(C(=O)/C=C(\O)C(=O)O)c(CC)c1,Ratio,Staphylococcus aureus [1],10
same,MIC,Staphylococcus aureus [2],232 µM
same,MIC,Staphylococcus aureus [3],232 µM
same,MIC,Escherichia coli,> 128 µg/mL
same,MIC,Staphylococcus aureus [4],116 µM
same,MIC,Staphylococcus aureus [5],232 µM
CC(C)c1cc(C(C)C)c(C(=O)/C=C(\O)C(=O)O)c(C(C)C)c1,MIC,Staphylococcus aureus [6],> 128 µg/mL
same,MIC,Staphylococcus aureus [7],13 µM
same,MIC,Staphylococcus aureus [2],50 µM
same,MIC,Staphylococcus aureus [3],50 µM
same,MIC,Escherichia coli,> 128 µg/mL
same,MIC,Bacillus subtilis,25 µM
same,MIC,Staphylococcus aureus [4],25 µM
same,MIC,Staphylococcus aureus [5],25 µM
same,MIC,Enterococcus faecalis,> 128 µg/mL
same,IC90,[8],90 µM
O=C(O)/C(O)=C/C(=O)c1cc(C2CCCCC2)ccc1C1CCCCC1,KSV,Albumin [9],1.48 ×10⁶ /M
same,Ka,Albumin [9],0.95 ×10⁶ /M
same,Kq,Albumin [9],2.09 ×10¹⁴ /M/s
same,MIC,Staphylococcus aureus [6],11 µM
same,MIC,Staphylococcus aureus [7],11 µM
same,deltaG,Albumin [10],-8.75 kcal/mol
same,KSV,Albumin [11],1.6 ×10⁶ /M
same,Ka,Albumin [11],1.02 ×10⁶ /M
same,Kq,Albumin [11],2.26 ×10¹⁴ /M/s
same,deltaG,Albumin [12],-8.6 kcal/mol
same,logD,[13],2.6
same,logKb,Albumin [14],6.75
same,deltaS,Albumin [15],96.76 J/mol/K
same,deltaH,Albumin [16],-1.59 kcal/mol
same,MIC,Staphylococcus aureus [2],11 µM
same,MIC,Staphylococcus aureus [3],11 µM
same,lnK,Albumin [17],14.21 M⁻¹
same,deltaG,Albumin [18],-8.36 kcal/mol
same,MIC,Escherichia coli,> 128 µg/mL
same,logKb,Albumin [19],6.84
same,pKa at 50 µM,[20],7.56
same,lnK,Albumin [21],14.36 M⁻¹
same,MIC,Bacillus subtilis,125 µM
same,lnK,Albumin [22],14.29 M⁻¹
same,MIC,Staphylococcus aureus [4],11 µM
same,MIC,Staphylococcus aureus [5],22 µM
same,MIC,Enterococcus faecalis,6 µM
same,KSV,Albumin [23],1.72 ×10⁶ /M
same,Ka,Albumin [23],1.06 ×10⁶ /M
same,Kq,Albumin [23],2.42 ×10¹⁴ /M/s
same,IC90,[8],30 µM
same,logKb,Albumin [24],7.02
